In all, about 5,600 compounds went through this assay and about 1,200 (21%) were called active. Not shown: some 3% with an inconclusive outcome. Not all results are given here. Unmarked numbers belong to inactive results.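 The calls were made as follows: active = mean inhibition above about 95%, with at least 55% of replicates also reaching it (limit read from the data); inconclusive = meets just one of the two conditions; inactive = meets neither condition.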

A short description of this assay: inhibitors of intracellular T. cruzi replication, confirmation, NIH3T3 host cells, beta-gal parasites, cherry-pick, set 2 (AID 651740).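 Also: plate controls were neutral control median for no effect and positive control median for full effect.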 Conditions: T. cruzi beta-gal in NIH3T3, GalScreen luminescence, 90 h; at 2.09 µM; active compounds read high. The gist of the method:
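Technique: GalScreen lysis and luminescent beta-gal signal | Test system: T. cruzi Tulahuen C4 (beta-gal) in NIH/3T3 cells | Amount: 5,000 fibroblasts/well | Reagent: 5000 parasites/well | Times: ≥90 h infection with compound, 60 min read delay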
With `COc1ccc(-c2ccc([C@H]3[C@H]4CN(C(=O)c5ccc6c(c5)OCO6)CCCCN4[C@H]3CO)cc2)cc1`, the inhibition was 50.5%. The same measure for `COCCNC[C@@H]1[C@H](c2ccccc2)[C@H](CO)N1c1nc(C)c(C)s1`: 5.12%; for `C[C@H](CO)N1C[C@H](C)[C@H](CN(C)C(=O)C2CCCCC2)Oc2ncc(C#Cc3cccc(F)c3)cc2C1=O`: 44.3%; for `C[C@@H]1CN([C@H](C)CO)S(=O)(=O)c2ccc(-c3cccc(C#N)c3)cc2O[C@@H]1CN(C)C(=O)Nc1ccccc1F`: 85.2%. The same measure for `C[C@@H]1CN([C@H](C)CO)C(=O)c2cc(C#CC3CCCCC3)cnc2O[C@@H]1CN(C)C(=O)NC1CCCC1`: 66.9%; for `CNC[C@H]1OCCCC[C@H](C)Oc2ccc(NC(=O)Nc3c(C)noc3C)cc2C(=O)N([C@H](C)CO)C[C@H]1C`: 2.68%.

On to `Cc1ccc(-c2ccc3c(c2)O[C@H](CN(C)C)[C@@H](C)CN([C@H](C)CO)S3(=O)=O)cc1`, for which the inhibition is 41.9%. The same measure for `C[C@@H]1CN([C@H](C)CO)C(=O)c2cc(C#Cc3ccccn3)cnc2O[C@H]1CN(C)Cc1ccccc1`: 76.7%; for `CC(C)CC#Cc1ccc2c(c1)O[C@H](CN(C)Cc1ccccc1F)[C@@H](C)CN([C@@H](C)CO)S2(=O)=O`: 113% (active). Consider `C[C@H](CO)N1C[C@H](C)[C@@H](CN(C)S(=O)(=O)c2ccccc2)Oc2ncc(C#Cc3ccccc3F)cc2C1=O`, for which the inhibition was 93%.

As for `Cc1cccc(-c2ccc([C@H]3[C@@H](CO)N4CCCCN(Cc5cncnc5)C[C@H]34)cc2)c1`, the inhibition is 48.1%. The same measure for `C[C@@H]1CN([C@H](C)CO)C(=O)c2cc(NS(=O)(=O)c3cccs3)ccc2O[C@@H](C)CCCCO[C@@H]1CN(C)S(=O)(=O)c1ccc(Cl)cc1`: 63.6%; for `C[C@@H]1CN([C@H](C)CO)C(=O)c2cc(NS(C)(=O)=O)ccc2O[C@@H](C)CCCCO[C@H]1CN(C)S(=O)(=O)c1cn(C)cn1`: -5.24%. For `C[C@H](CO)N1C[C@H](C)[C@H](CN(C)S(=O)(=O)c2cccc(F)c2)Oc2ncc(/C=C/c3ccccc3)cc2C1=O`, the inhibition is 46.4%.

As for `COc1cccc(S(=O)(=O)Nc2ccc3c(c2)[C@H]2C[C@H](CC(=O)NCc4ccc(Cl)cc4)O[C@H](CO)[C@H]2O3)c1`, the inhibition was 2.49%. As for `C[C@H]1CCCCO[C@H](CN(C)Cc2ccc(C(F)(F)F)cc2)[C@@H](C)CN([C@@H](C)CO)C(=O)c2cc(NC(=O)C3CCCCC3)ccc2O1`, the figure is 111% (active). For `C[C@@H]1CN([C@H](C)CO)C(=O)Cc2cc(NC(=O)Cc3ccccc3)ccc2O[C@H]1CN(C)Cc1ccc(Oc2ccccc2)cc1`, the inhibition was 20.7%. As for `C[C@H](O)C#Cc1ccc([C@H]2[C@H]3CN(S(=O)(=O)Cc4ccccc4)CCCCN3[C@H]2CO)cc1`, the figure is 11.7%; as for `COc1ccc(NC(=O)Nc2ccc3c(c2)C(=O)N([C@H](C)CO)C[C@@H](C)[C@H](CN(C)Cc2ccc(Cl)c(Cl)c2)OCCCC[C@@H](C)O3)cc1`, 114% (active). The same measure for `O=C(C[C@@H]1C[C@@H]2c3cc(NC(=O)c4ccc5c(c4)OCO5)ccc3O[C@@H]2[C@@H](CO)O1)NCc1ccc(Cl)cc1`: -3.27%; for `Cc1ccc(S(=O)(=O)Nc2ccc3c(c2)C(=O)N([C@@H](C)CO)C[C@@H](C)[C@H](CN(C)C(=O)Nc2cccc4ccccc24)OCCCC[C@H](C)O3)cc1`: 66.1%; for `OC[C@H]1[C@H](c2ccc(-c3cccc(F)c3)cc2)[C@@H]2CN(Cc3cncnc3)CCCCN12`: 60.7%. In the case of `C[C@@H]1CN([C@@H](C)CO)C(=O)c2cc(C#CC3CCCCC3)cnc2O[C@H]1CN(C)S(=O)(=O)c1ccccc1`, the inhibition is 85.8%. `C[C@H]1CCCCO[C@@H](CN(C)C(=O)NC2CCCCC2)[C@@H](C)CN([C@@H](C)CO)C(=O)c2cc(NS(=O)(=O)c3ccc(Cl)cc3)ccc2O1`: the inhibition was 68%. For the compound `C[C@H]1CN([C@@H](C)CO)S(=O)(=O)c2ccc(C3=CCCC3)cc2O[C@@H]1CN(C)Cc1ccccc1`, the inhibition is 68%. In the case of `O=S(=O)(Cc1ccccc1)N1CCCCN2[C@@H](CO)[C@H](c3ccc(-c4ccccc4)cc3)[C@@H]2C1`, the inhibition is 78.8%. The same measure for `C[C@@H]1CN([C@@H](C)CO)S(=O)(=O)c2ccc(C#Cc3ccc(F)cc3)cc2O[C@H]1CN(C)C(=O)c1ccccn1`: 14.4%; for `C[C@H](CO)N1C[C@H](C)[C@H](CN(C)C(=O)Nc2ccc(C(F)(F)F)cc2)OCCCC[C@H](C)Oc2ccc(NC(=O)C3CCCCC3)cc2C1=O`: 109% (active). The same measure for `COc1ccc(NC(=O)N(C)C[C@H]2OCCCC[C@H](C)Oc3ccc(NC(=O)Nc4ccc(C(F)(F)F)cc4)cc3C(=O)N([C@@H](C)CO)C[C@@H]2C)cc1`: 113% (active).

As for `CC(C)CC#Cc1ccc2c(c1)O[C@H](CN(C)Cc1cccnc1)[C@H](C)CN([C@@H](C)CO)S2(=O)=O`, the inhibition is 81.2%. The same measure for `COCC(=O)N(C)C[C@@H]1Oc2ncc(C#Cc3ccccc3OC)cc2C(=O)N([C@@H](C)CO)C[C@H]1C`: 99.4% (active); for `C[C@H](CO)N1C[C@H](C)[C@@H](CN(C)S(=O)(=O)c2ccccc2F)Oc2ncc(C#Cc3ccccc3F)cc2C1=O`: 93.7%; for `COc1ccc(S(=O)(=O)Nc2ccc3c(c2)C(=O)N([C@@H](C)CO)C[C@H](C)[C@H](CN(C)Cc2ccc(C(F)(F)F)cc2)O3)cc1`: 42.3%.

On to `C[C@@H]1CCCCO[C@H](CN(C)Cc2ccccc2)[C@@H](C)CN([C@@H](C)CO)C(=O)c2cc(NC(=O)Nc3ccc(F)cc3)ccc2O1`, for which the inhibition is 103% (active). As for `CC(C)NC(=O)N(C)C[C@H]1OCc2cn(nn2)CCCC(=O)N([C@@H](C)CO)C[C@H]1C`, the figure is -10.9%. Take `C[C@@H]1CCCCO[C@H](CN(C)C(=O)NC2CCCCC2)[C@H](C)CN([C@H](C)CO)C(=O)c2cc(NC(=O)Nc3ccc(F)cc3)ccc2O1`: the inhibition is 105% (active). For `O=C(c1cccnc1)N1CCCCN2[C@@H](CO)[C@H](c3ccc(C#Cc4ccccc4)cc3)[C@@H]2C1`, the inhibition is 41.7%.

As for `COc1ccc(CN(C)C[C@H]2OCCCC[C@H](C)Oc3ccc(NC(=O)Nc4ccc5c(c4)OCO5)cc3C(=O)N([C@H](C)CO)C[C@@H]2C)cc1`, the inhibition was 83%.

For the compound `N#Cc1ccc(-c2ccc3c(c2)[C@@H]2[C@@H](CCN2C(=O)Cc2ccncc2)[C@@H](CO)N3)cc1`, the inhibition is 54.9%.

With `C[C@H](CO)N1C[C@H](C)[C@@H](CN(C)Cc2ccc(-c3ccccc3)cc2)Oc2ccc(NC(=O)CCC(F)(F)F)cc2CC1=O`, the inhibition is 89.8%. The same measure for `COc1ccc(NC(=O)N(C)C[C@@H]2OCCCC[C@@H](C)Oc3ccc(NS(=O)(=O)c4ccc(Cl)cc4)cc3C(=O)N([C@H](C)CO)C[C@H]2C)cc1`: 44.3%.

By inhibition is commonly meant the relative decrease from the control value, in per cent.

These data come from PubChem BioAssay AID651740 (Broad Institute, 2012).
